Assay outcomes as filed in PubChem BioAssay.
Sampled rows, rich in hits. Any-hit rate of the full collection: about 5.8%.
KDM4C inh: KDM4C (human) demethylase inhibition. GST-KDM4C 2-372, H3K9me3 peptide, LANCE TR-FRET. inhibition, % at 12.5 µM. 0.15% of 96,000 active. AID 720574;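 active = mean replicate inhibition above about 25%, with at least 55% of replicates also reaching it, limit read from the data, passing the limit was not always enough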
Target sequence (Q9H3R0 2-372 limits assumed): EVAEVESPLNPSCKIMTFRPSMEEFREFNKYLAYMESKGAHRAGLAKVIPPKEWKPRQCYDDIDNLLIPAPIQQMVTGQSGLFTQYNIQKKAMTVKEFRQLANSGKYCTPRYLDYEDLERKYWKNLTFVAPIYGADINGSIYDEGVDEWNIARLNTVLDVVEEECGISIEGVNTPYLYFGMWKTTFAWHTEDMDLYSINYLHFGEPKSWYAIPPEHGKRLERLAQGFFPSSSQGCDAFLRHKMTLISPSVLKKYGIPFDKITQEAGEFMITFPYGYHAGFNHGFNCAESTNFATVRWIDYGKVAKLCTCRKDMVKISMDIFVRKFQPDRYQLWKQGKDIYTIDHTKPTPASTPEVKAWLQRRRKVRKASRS
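Compound: one test concentration per compound; Material: GST-GASC-1 enzyme fragment 2-372; Amount: GASC-1 enzyme at 10 nM final in reaction; Also added: H3K9me3 peptide substrate, Fe(II), 2-oxoglutarate; Technique: LANCE TR-FRET; Times: 30 min demethylation and 1 h detection at room temperature.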
T cruzi growth-1: T. cruzi proliferation inhibition; T. cruzi beta-gal in NIH3T3, GalScreen luminescence, 90 h; inhibition, % at 8.34 µM; 5.9% of 77,000 active;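 active = mean inhibition above about 93%, with at least 55% of replicates each passing it, limit read from the data, passing the limit was not always enough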
Pf Dd2 growth: inhibitors of Plasmodium falciparum Dd2 growth; P. falciparum Dd2 growth, SYBR Green, 72 h; active compounds read low; activity change, % at 10 µM; 2.3% of 94,000 active; AID 1159554; in the data active = activity change below about -80%
IDH1 mut inh: IDH1 R132H (human) inhibition. 0.18% of 70,000 active. IDH1 R132H reductase, diaphorase/resazurin fluorescence, 60 min. inhibition, % at 10 µM. AID 624101. O75874; in the data active = inhibition above about 34%;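 note: 0% = DMSO and 100% = no enzyme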
T cruzi growth-2: inhibitors of T. cruzi proliferation; shares compounds with T cruzi growth-1; T. cruzi beta-gal in NIH3T3, GalScreen luminescence, 90 h; inhibition, % at 8.35 µM; 72% of 5,600 active; AID 651739;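 active = mean replicate inhibition above about 95% and at least 55% of replicates individually reaching it, limit read from the data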
T cruzi growth-3: blocks T. cruzi growth in NIH3T3 host cells; T. cruzi beta-gal in NIH3T3, GalScreen luminescence, 90 h; shares compounds with T cruzi growth-1; 21% of 5,600 active; inhibition, % at 2.09 µM;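 active = mean inhibition above about 95%, with at least 55% of replicates also reaching it, limit read from the data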;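 note: plate controls were neutral control median for no effect and positive control median for full effect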
3T3 cytotox: NIH/3T3 (mouse) viability loss | shares compounds with T cruzi growth-1 | NIH/3T3 viability, CellTiter-Glo ATP luminescence, 90 h | cytotoxicity (signal decrease), % at 8.35 µM | 14% of 5,600 active | AID 651742;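 active = mean signal decrease across replicates above about 35% based on untreated-well scatter, with enough replicates individually passing, limit read from the data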;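 note: 0% = median of neutral control wells and 100% = median of positive control wells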
3T3 cytotox 2: kills mouse NIH/3T3 fibroblasts; shares compounds with T cruzi growth-1; NIH/3T3 viability, CellTiter-Glo ATP luminescence, 90 h; inhibition, % at 24.9 µM; 56% of 5,600 active;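 active = mean loss of cell viability signal at or above a set limit, and enough replicates individually reaching it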;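 note: 0% = median of neutral control wells and 100% = median of positive control wells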
Active calls of the source: *; ? = inconclusive; . = not tested or not shown.

SMILES	KDM4C inh	T cruzi growth-1	Pf Dd2 growth	IDH1 mut inh	T cruzi growth-2	T cruzi growth-3	3T3 cytotox	3T3 cytotox 2
CS(=O)(=O)N(CC(=O)NC1CCCCCC1)c1ccc(I)cc1	.	.	.	0	.	.	.	.
C[C@H](NC(=O)C[C@@H]1CC[C@@H](NC(=O)Cc2ccccn2)[C@H](CO)O1)c1ccccc1	2	15	14	0	.	.	.	.
COc1ccc(-c2ccc3n(c2=O)C[C@H]2[C@H](CO)[C@@H](C(=O)N(C)C)N(CC4CC4)[C@@H]32)cc1	17	103*	-2	.	-33	13	1	7
C[C@H]1CN([C@@H](C)CO)S(=O)(=O)c2ccc(Br)cc2O[C@H]1CN(C)S(=O)(=O)c1ccccc1F	1	74	-45	.	.	.	.	.
CC(C)C#Cc1ccc2c(c1)O[C@H](CN(C)C(=O)C1CCCCC1)[C@@H](C)CN([C@H](C)CO)S2(=O)=O	-3	68	-57	.	.	.	.	.
OC[C@@H]1[C@H](c2ccc(C#Cc3ccccc3F)cc2)[C@H]2CN(CC3CCOCC3)CCCCN12	-1	106*	-52	.	101*	110*	40*	104*
O=C(Cn1cc(Br)c([N+](=O)[O-])n1)Nc1ccccc1F	.	.	.	0	.	.	.	.
COCC#Cc1ccc([C@H]2[C@@H](CO)N3CCCCN(Cc4cncnc4)C[C@H]23)cc1	0	109*	28	.	112*	56	17	15
Cc1ccc(-c2ccc3c(c2)O[C@@H](CN(C)Cc2cccnc2)[C@H](C)CN([C@H](C)CO)S3(=O)=O)cc1	-1	118*	-78	9	?	104*	80*	102*
COc1ccccc1C#Cc1ccc2c(c1)O[C@H](CN(C)Cc1ccccc1)[C@H](C)CN([C@@H](C)CO)S2(=O)=O	-4	123*	-72	1	105*	115*	-16	-22
Cc1cccc(S(=O)(=O)N2CCCCN3[C@H](CO)[C@H](c4ccc(C#CC(C)C)cc4)[C@@H]3C2)c1	-1	97*	-35	.	98*	100*	37*	105*
CS(=O)(=O)Nc1ccc2c(c1)[C@@H]1C[C@@H](CC(=O)N3CCOCC3)O[C@@H](CO)[C@@H]1O2	3	-9	11	2	.	.	.	.
CC(=O)N(C)C[C@H]1Oc2cc(C#Cc3ccccc3)ccc2S(=O)(=O)N([C@@H](C)CO)C[C@@H]1C	2	59	-49	1	.	.	.	.
COc1ccc(C(=O)CSc2nnc(-c3ccccc3)n2-c2ccc(Br)cc2)cc1	.	.	.	0	.	.	.	.
C[C@@H]1CN([C@H](C)CO)C(=O)c2cc(-c3ccncc3)cnc2O[C@H]1CN(C)C(=O)C1CCC1	2	53	-11	.	.	.	.	.
CC(C)NC(=O)Nc1ccc2c(c1)CC(=O)N([C@H](C)CO)C[C@H](C)[C@H](CN(C)Cc1ccc(Oc3ccccc3)cc1)O2	0	71	-42	1	.	.	.	.
C[C@@H]1CN([C@H](C)CO)C(=O)c2cc(NC(=O)Nc3ccc(C(F)(F)F)cc3)ccc2O[C@@H](C)CCCCO[C@@H]1CN(C)C(=O)C1CCCCC1	0	121*	-84*	.	92	116*	-12	23
COc1ccc(S(=O)(=O)N(C)C[C@H]2OCCCC[C@H](C)Oc3ccc(NC(=O)Nc4cccc5ccccc45)cc3C(=O)N([C@@H](C)CO)C[C@@H]2C)cc1	-4	75	-71	.	.	.	.	.
COCC(=O)N1[C@@H](C#N)[C@H](c2ccc(C#Cc3ccccc3F)cc2)[C@@H]1CO	0	101*	-8	.	103*	7	-7	7
